In BindingDB's records for doi:10.1021/np300893n (The University of Mississippi, 2013):

Molecular target: Myc proto-oncogene protein (Homo sapiens, UniProt P01106)
Assay: Inhibition of Myc signaling pathway in human HeLa cells assessed as inhibition of PMA induced luciferase treated 30 mins before induction
Summary of the method: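 Reporter assay in cells transfected with pathway luciferase plasmids. Cells plated at 0.015 × 10⁶ per well in 10% FBS, switched after 24 h to DMEM with 1% FBS, then transfected. 24 h after transfection, compound (final 40, 60, 80 or 100 μM) was added, followed 30 min later by inducer (IL-6, TGF-β, wnt3a or PMA). Luciferase was read 4 or 6 h after induction (6 h for Notch, Wnt, Hedgehog). Value is the IC50 or the lowest concentration giving maximal 50–60% inhibition; two independent experiments.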

Chain of Myc proto-oncogene protein (P01106 16-454): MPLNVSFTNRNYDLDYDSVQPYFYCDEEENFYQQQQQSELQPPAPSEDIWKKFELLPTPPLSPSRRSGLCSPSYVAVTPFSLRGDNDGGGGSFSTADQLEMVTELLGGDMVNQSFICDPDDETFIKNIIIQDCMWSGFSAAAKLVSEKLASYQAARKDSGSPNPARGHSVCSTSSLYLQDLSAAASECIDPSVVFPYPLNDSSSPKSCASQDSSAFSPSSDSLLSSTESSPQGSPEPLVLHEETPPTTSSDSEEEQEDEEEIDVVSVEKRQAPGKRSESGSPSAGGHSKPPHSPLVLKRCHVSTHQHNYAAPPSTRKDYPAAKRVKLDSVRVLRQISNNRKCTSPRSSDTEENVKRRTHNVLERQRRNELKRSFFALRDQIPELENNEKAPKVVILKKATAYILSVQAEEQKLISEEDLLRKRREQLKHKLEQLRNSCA

Structure (SMILES): COc1cc(/C=C\c2ccc(OC)c(OC)c2)cc(OC)c1 [(Z)-3,4,3'',5''-Tetramethoxystilbene]
- IC50: 60 µM
